Data as given in article PMC8266240 (Journal of Enzyme Inhibition and Medicinal Chemistry, 2021).
Peptide text beside a SMILES is read from it. * marks the point of attachment. Cbz = O=C(OCc1ccccc1)*; CH2F = FC*

These compounds were tested on HeLa cells (assay: Effect of inhibitors/activators on 12A-induced vacuolization in HeLa cells). Details: pre- or co-treated with 12A, 8 h.
Format: cell-based, human
Summary of the method: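 HeLa cells, alone or with the vacuolization-inducing test compound, were exposed to modulators for 8 h: pan-caspase inhibitor Z-VAD-FMK, autophagy inhibitors 3-MA and LY294002, autophagy activator rapamycin, bafilomycin A1, cycloheximide, ERK1/2 inhibitor PD98059 and JNK inhibitor SP600125. Some inhibitors were given as a 2 h pre-treatment before the test compound. Vacuoles were assessed by microscopy imaging.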

| Structure (SMILES) | effect on 12A-induced vacuolization |
| --- | --- |
| Cn1cnc(N)c2ncnc1-2 [3-methyladenine] | did not decrease |
| CO/C1=C\C(C)=C\[C@@H](C)[C@@H](O)[C@@H](C)C/C(C)=C/C=C/[C@H](OC)[C@@H]([C@@H](C)[C@@H](O)[C@H](C)[C@@]2(O)C[C@@H](O)[C@H](C)[C@@H](C(C)C)O2)OC1=O [Baf-A1, Bafilomycin A1] | dramatically blocked the formation of vacuoles |
| C[C@@H]1C[C@@H]([C@H](O)CC2CC(=O)NC(=O)C2)C(=O)[C@@H](C)C1 [CHX, Cycloheximide] | dramatically blocked the formation of vacuoles |
| O=c1cc(N2CCOCC2)oc2c(-c3ccccc3)cccc12 [LY294002] | did not decrease |
| COc1cccc(-c2cc(=O)c3ccccc3o2)c1N [PD98059] | significantly decreased |
| Oc1c2ccccc2c2c3c(cccc13)N=N2 [SP600125] | significantly decreased |
| COC(=O)C[C@H](NC(=O)[C@H](C)NC(=O)[C@@H](NC(=O)OCc1ccccc1)C(C)C)C(=O)CF [Z-VAD-FMK] (Cbz-Val-Ala-Asp(OMe)-CH2F) | not inhibited |
| CO[C@H]1C[C@@H]2CC[C@@H](C)[C@@](O)(O2)C(=O)C(=O)N2CCCC[C@H]2C(=O)O[C@H]([C@H](C)C[C@@H]2CC[C@@H](O)[C@H](OC)C2)CC(=O)[C@H](C)/C=C(\C)[C@@H](O)[C@@H](OC)C(=O)[C@H](C)C[C@H](C)/C=C/C=C/C=C/1C [rapamycin] | failed to promote |
